This is an account of results in the array DNA melting data of Ke et al. (doi:10.1101/2024.01.08.574731).

Data set [1] can be described thus: folding enthalpy; higher = less favourable; fluorescence melt of hairpins on a sequencing array, two-state fit. The following applies: sodium 0.088 M. The method in brief:
(§1)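 Melting temperature and folding enthalpy were obtained by bootstrapped two-state fitting. Fits used Cy3 fluorescence of library hairpins with annealed Cy3 and quencher oligos on a sequenced MiSeq flow cell, imaged in 50 mM Na-HEPES pH 8.0, 25 mM NaCl in 2.5 °C steps up to 60 °C and normalised to pre-quench Cy3 and control constructs. Four replicates were combined by inverse-variance weighting, and fitted temperatures were raised by 9.35 °C to match UV melts.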

The nature of data set [2]: melting temperature; fluorescence melt of hairpins on a sequencing array, two-state fit, raised by 9.35 °C to match UV melts. The following applies: sodium 0.088 M. In outline: as §1

For GGCGACGAAAGTCCCGCC ((((((....)))..))), the folding enthalpy in data set [1] was -19.5 kcal/mol. Moreover, the Tm in data set [2] was determined as 54.8 °C.

Take GGATAGCCGAAAGGCTCC (((..(((....)))))): the folding enthalpy in data set [1] was -9.11 kcal/mol. Besides, in data set [2], the Tm came to 38.1 °C.

For GATCCCCAGAGGGATC ((((((....)))))), the folding enthalpy in data set [1] is -31.7 kcal/mol. Besides, the Tm in data set [2] was found to be 59.8 °C.

On to GGGGAGTCGAAAGACCCC (((..(((....)))))), for which, in data set [1], the folding enthalpy was -29.2 kcal/mol. Besides, the Tm in data set [2] amounted to 54.7 °C.

As to GATCTCCATCGAGATC ((((((....)))))), the folding enthalpy in data set [1] is -34.4 kcal/mol. In addition, the Tm in data set [2] worked out at 50.7 °C.

For the sequence CTGAGGAAACTCAG (((((....))))), the folding enthalpy in data set [1] was -20.1 kcal/mol. Also, the Tm in data set [2] came to 47.1 °C.

Regarding GGTAACGAAAGTTTAACC ((((((....)))..))), in data set [1], the folding enthalpy was -15.7 kcal/mol. Moreover, in data set [2], the Tm was found to be 33.8 °C.

On to CGGTCACGGAAACGTCCG (((..(((....)))))), for which the folding enthalpy in data set [1] is -10.3 kcal/mol. For the same sequence, in data set [2], the Tm turned out to be 38.7 °C.

As for GCGCTGGGAAACCAGCAC (.(((((....))))).), the folding enthalpy in data set [1] is -11.9 kcal/mol. In addition, in data set [2], the Tm is 50.4 °C.

Regarding GATCACTAAGGTGATC ((((((....)))))), the folding enthalpy in data set [1] was -35.4 kcal/mol. Besides, in data set [2], the Tm is 57 °C.

With GATCCGCGGCGGATC ((((((...)))))), in data set [1], the folding enthalpy is -50.8 kcal/mol. Besides, in data set [2], the Tm stood at 57.7 °C.

Consider GCTCCCGAAAGGGTGAGC ((((((....)))..))), for which the folding enthalpy in data set [1] was -16.7 kcal/mol. In addition, in data set [2], the Tm is 48.8 °C.

With GATCGTACCGACGATC ((((((....)))))), the folding enthalpy in data set [1] was -53.3 kcal/mol. For the same sequence, the Tm in data set [2] came out at 53.4 °C.

Turning to CTCCGGAAACGGAG (((((....))))), the folding enthalpy in data set [1] is -24 kcal/mol. Further, the Tm in data set [2] is 55.1 °C.

Turning to GTTCCGGGAAACCGGGAC ((.((((....)))).)), the folding enthalpy in data set [1] is -35.5 kcal/mol. Moreover, in data set [2], the Tm amounted to 57.4 °C.

Turning to GATCAACCGTTTGATC ((((((....)))))), the folding enthalpy in data set [1] was -35.2 kcal/mol. Also, the Tm in data set [2] came out at 42.8 °C.

In the case of GGACGCCGAAAGGCCTCC (((.(((....))).))), the folding enthalpy in data set [1] was -19.1 kcal/mol. Further, the Tm in data set [2] is 44.5 °C.

As for GTGCAGGCGAAAGCCCAC (((..(((....)))))), in data set [1], the folding enthalpy is -10.8 kcal/mol. The Tm in data set [2] is 48.9 °C.

As to GAGGTCGCGAAAGCGCTC (((..(((....)))))), the folding enthalpy in data set [1] is -9.53 kcal/mol. Also, the Tm in data set [2] amounted to 35.1 °C.

Turning to GCGTTGCGAAAGCAAGGC ((.((((....)))).)), the folding enthalpy in data set [1] was -30.3 kcal/mol. For the same sequence, in data set [2], the Tm was determined as 68.5 °C.

Take GCTAACGAAAGTTAGAGC ((((((....)))..))): in data set [1], the folding enthalpy was -16.1 kcal/mol. For the same sequence, in data set [2], the Tm was 45.8 °C.

Turning to GGGGAAACGAAAGTTCCC (((..(((....)))))), the folding enthalpy in data set [1] is -22.1 kcal/mol. Also, in data set [2], the Tm was 52 °C.

For the sequence GGCGTCGAAAGACCGCC ((((((....))).))), in data set [1], the folding enthalpy was -34.5 kcal/mol. Moreover, the Tm in data set [2] came to 60.5 °C.

GGTCACCGAAAGGTAACC (((.(((....))).))): the folding enthalpy in data set [1] was -27.5 kcal/mol. Moreover, the Tm in data set [2] amounted to 48.4 °C.

On to GGGGCAGGAAACTGTCCC (((.(((....))).))), for which the folding enthalpy in data set [1] is -39.4 kcal/mol. For the same sequence, in data set [2], the Tm amounted to 61.3 °C.

Consider GAACGCGGAAACACGTCC (.(((.(....).))).), for which the folding enthalpy in data set [1] is -20.1 kcal/mol. Moreover, in data set [2], the Tm turned out to be 28.2 °C.

For GCTTGCCGAAAGGCAGC (((.(((....)))))), in data set [1], the folding enthalpy is -14.4 kcal/mol. For the same sequence, the Tm in data set [2] worked out at 60.1 °C.

Consider GCTCGGCGAAAGCCCAGC (((.(((....))).))), for which, in data set [1], the folding enthalpy was -42.5 kcal/mol. The Tm in data set [2] amounted to 44.2 °C.

GCCCAGCGAAAGCGCGGC (((..((....))..))): the folding enthalpy in data set [1] is -22.1 kcal/mol. The Tm in data set [2] worked out at 61.9 °C.

Consider GATCGACAGATCGATC ((((((....)))))), for which the folding enthalpy in data set [1] was -16.1 kcal/mol. For the same sequence, in data set [2], the Tm worked out at 54.8 °C.

Consider GATCAGTATGCTGATC ((((((....)))))), for which, in data set [1], the folding enthalpy is -36.1 kcal/mol. Also, in data set [2], the Tm turned out to be 55.2 °C.

Take GTCCCAGGAAACTGAGAC (((.(((....))).))): the folding enthalpy in data set [1] is -28 kcal/mol. Further, in data set [2], the Tm stood at 39 °C.

Regarding GAGCTCACGAAAGTGCTC (((..(((....)))))), in data set [1], the folding enthalpy was -20.8 kcal/mol. Besides, the Tm in data set [2] was 44.4 °C.

On to GCCGCGCGAAAGCCGGGC (((..((....))..))), for which the folding enthalpy in data set [1] was -18.5 kcal/mol. Besides, the Tm in data set [2] came out at 68.2 °C.

As to GCTCACGAAAGTGAGAGC ((((((....)))..))), in data set [1], the folding enthalpy was -13.7 kcal/mol. Moreover, the Tm in data set [2] is 59 °C.

Consider GTCCCTCGAAAGAGAGAC (((.(((....))).))), for which the folding enthalpy in data set [1] was -23.3 kcal/mol. Also, the Tm in data set [2] stood at 46.2 °C.

With GGTACCGAAAGGTTACC ((((((....))).))), the folding enthalpy in data set [1] was -26.4 kcal/mol. Also, the Tm in data set [2] was 50 °C.

For GATCCCTGACGGGATC ((((((....)))))), in data set [1], the folding enthalpy is -38.6 kcal/mol. For the same sequence, the Tm in data set [2] was 58.1 °C.

For GGTCGAGGAAACCCGACC (((((.(....).))))), in data set [1], the folding enthalpy is -49.6 kcal/mol. In addition, in data set [2], the Tm is 54.1 °C.

As for GCTGAGCGAAAGCCAAGC (((..((....))..))), the folding enthalpy in data set [1] is -18.8 kcal/mol. The Tm in data set [2] was found to be 48.6 °C.

As for GTACCGGGAAACCGGTAC (((((((....))))))), the folding enthalpy in data set [1] was -29.2 kcal/mol. For the same sequence, in data set [2], the Tm is 68.3 °C.

As for GCGAACTCGAAAGAGCGC (((..(((....)))))), the folding enthalpy in data set [1] was -27.6 kcal/mol. Also, in data set [2], the Tm came to 49.3 °C.

Regarding GATCTGCGGCCAGATC ((((((....)))))), the folding enthalpy in data set [1] was -27.4 kcal/mol. Also, the Tm in data set [2] was 48.6 °C.

GATCTGGCGCCAGATC ((((((....)))))): in data set [1], the folding enthalpy is -47.8 kcal/mol. The Tm in data set [2] was 60.5 °C.

As for GGTGGCGGAAACGCTACC (((.(((....))).))), in data set [1], the folding enthalpy was -39.8 kcal/mol. Besides, the Tm in data set [2] worked out at 59.9 °C.

For the sequence GCCATCGAAAGATGTGGC ((((((....)))..))), in data set [1], the folding enthalpy is -23.4 kcal/mol. In data set [2], the Tm was 46.6 °C.

Consider GCGGCCGAAAGGCGACGC ((((((....)))..))), for which the folding enthalpy in data set [1] is -17.2 kcal/mol. Besides, in data set [2], the Tm is 65.9 °C.

Turning to GTATGACGAAAGTCGTAC (((.(((....))).))), the folding enthalpy in data set [1] is -30.3 kcal/mol. For the same sequence, in data set [2], the Tm came to 53.8 °C.

Regarding GGGGAGGGAAACCTCTCC ((.((((....)))).)), the folding enthalpy in data set [1] was -34.1 kcal/mol. In addition, the Tm in data set [2] turned out to be 51.8 °C.

Consider AGCTCGAAAGAGCT (((((....))))), for which, in data set [1], the folding enthalpy is -20.8 kcal/mol. Moreover, the Tm in data set [2] came out at 68.6 °C.

For GGTATTGGAAACAATACC (((((((....))))))), the folding enthalpy in data set [1] was -43.7 kcal/mol. In addition, the Tm in data set [2] turned out to be 56.9 °C.

On to GGCGATCGAAAGATGCC (((.(((....)))))), for which the folding enthalpy in data set [1] was -37.8 kcal/mol. Moreover, the Tm in data set [2] worked out at 55 °C.

Turning to GCCTCGACGAAAGTCGGC (((..(((....)))))), the folding enthalpy in data set [1] was -6.95 kcal/mol. In addition, the Tm in data set [2] turned out to be 52.1 °C.

GCTGTCGAAAGACGCAGC ((((((....)))..))): the folding enthalpy in data set [1] is -14.1 kcal/mol. Further, the Tm in data set [2] stood at 46.6 °C.

For the sequence GGTGTTGGAAACGACATC (.(((.(....).))).), the folding enthalpy in data set [1] is -21.3 kcal/mol. Further, in data set [2], the Tm came out at 33.2 °C.
